Key:
[1] = biological target: Human immunodeficiency virus type 1 reverse transcriptase (Human immunodeficiency virus 1) (UniProt Q72547); test: Inhibition of HIV-1 reverse transcriptase at a concentration of 1 uM
Summary of the method: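 Recombinant p66/p51 heterodimer RT (>95% homogeneous) at 0.5 nM, with poly(rC):oligo(dG) 0.8 µg/mL and 500 nM [3H]dGTP. Compound in DMSO, diluted in buffer; enzyme-started, 1 h at room temperature. TCA/pyrophosphate-precipitated product filtered and counted; inhibition versus no-compound reactions.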

[2] = biological target: Human immunodeficiency virus type 1 reverse transcriptase (Human immunodeficiency virus 1, UniProt Q72547); test: In vitro inhibitory activity against HIV-1 reverse transcriptase.
T-cell = test: In vitro inhibitory activity against HIV-1(IIIB) replication in human T-cells (c8166).; assay type: functional, cell-based
Summary of the method: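 CD4+ human T-cell line c8166 infected with HIV-1 IIIB. Syncytia formation scored, with IC50 taken as the concentration giving a 50% reduction in centers of syncytia.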

Row | SMILES | inhibition [1] | IC50 [2] | IC50 (T-cell)
1 | Cc1ccc2c(c1)Oc1ccc(C#N)cc1C(=O)N2C | 69% | 280 nM | –
2 | Cc1ccc2c(c1)Oc1ccc(O)cc1C(=O)N2C | 58% | 640 nM | –
3 | CN1C(=O)c2cccnc2Oc2cc([N+](=O)[O-])ccc21 | 0% | – | –
4 | CCN1C(=O)c2ccccc2Oc2ccccc21 | 54% | 560 nM | –
5 | Cc1cc(C)c2c(c1)Oc1ccccc1C(=O)N2C | 86% | 57 nM | 38 nM
6 | CCCN1C(=O)c2cc(N)ccc2Oc2c(C)cc(C)cc21 | 52% | 900 nM | –
7 | CCCN1C(=O)c2ccccc2S(=O)(=O)c2ccccc21 | 31% | – | –
8 | Cc1cc(C)c2c(c1)Oc1ccc(O)cc1C(=O)N2C | 80% | 63 nM | 88 nM
9 | CCCN1C(=O)c2cc(N)ccc2Oc2cc(C)c(C)cc21 | 87% | 165 nM | –
10 | CNc1ccc2c(c1)C(=O)N(C)c1ccccc1O2 | 40% | – | –
11 | CCN1C(=O)c2cc(N)cnc2Oc2cc(C)c(C)cc21 | 83% | 71 nM | –
12 | CCN1C(=O)c2cc(N)cnc2Oc2cc(C)cc(C)c21 | 93% | 27 nM | 54 nM
13 | CCCN1C(=O)c2cc(N)ccc2Oc2ccc(C)c(C)c21 | 63% | 670 nM | –
14 | Cc1cc(N)c2c(c1)Oc1ncccc1C(=O)N2C | 53% | 1000 nM | –
15 | CCN1C(=O)c2cc(N)ccc2Oc2ccc(C)cc21 | 76% | 240 nM | –
16 | Cc1cc2c(cc1C)N(C)C(=O)c1cc(N)cnc1O2 | 72% | 322 nM | –
17 | CCN1C(=O)c2cccnc2Oc2cccc(N)c21 | 33% | – | –
18 | Cc1cc(C)c2c(c1)Oc1ccc(C#N)cc1C(=O)N2C | 77% | 50 nM | 31 nM
19 | CN1C(=O)c2cccnc2Oc2ccccc21 | 23% | – | –
20 | CN1C(=O)c2cccnc2Oc2cc(F)ccc21 | 3% | – | –
21 | CCN1C(=S)c2cccnc2Oc2cc(C)cc(C)c21 | 82% | 90 nM | –
22 | Cc1ccc2c(c1)Oc1ncccc1C(=O)N2C | 43% | – | –

Row | SMILES | inhibition [1] | IC50 [2] | IC50 (T-cell)
23 | Cc1cccc2c1N(C)C(=O)c1ccccc1O2 | 36% | – | –
24 | COc1ccc2c(c1)Oc1ncccc1C(=O)N2C | 24% | – | –
25 | C=CCN1C(=O)c2cccnc2Oc2ccccc21 | 40% | – | –
26 | Cc1cc(CO)c2c(c1)Oc1ncccc1C(=O)N2C | 39% | – | –
27 | CN1C(=O)c2cc(N)ccc2Oc2ccccc21 | 73% | 180 nM | –
28 | CC(C)N1C(=O)c2ccccc2Oc2ccccc21 | 73% | 340 nM | –
29 | CCN1C(=O)c2cc(N)ccc2Oc2ccccc21 | 82% | 145 nM | –
30 | Cc1cc(C#N)c2c(c1)Oc1ncccc1C(=O)N2C | 88% | 55 nM | –
31 | CCN1C(=O)c2cccnc2Oc2ccccc21 | 25% | – | –
32 | CCCN1C(=S)c2ccccc2Oc2ccccc21 | 46% | 2200 nM | –
33 | CCN1C(=O)c2ccccc2Oc2nc(Cl)ccc21 | 35% | – | –
34 | CCCN1C(=O)c2cc(N)ccc2Oc2cccc(C)c21 | 70% | 260 nM | –
35 | O=C1Nc2ccccc2Oc2ccccc21 | 30% | – | –
36 | CN(C)c1ccc2c(c1)Oc1ncccc1C(=O)N2C | 34% | – | –
37 | CCCN1C(=O)c2cc(N)ccc2Oc2cc(C)ccc21 | 84% | 130 nM | –
38 | CCN1C(=O)c2cccnc2Oc2cc(C)cc(C)c21 | 92% | 29 nM | –
39 | CCCN1C(=O)c2cccnc2Oc2ncccc21 | 5% | – | –
40 | CCCN1C(=O)c2cccnc2Oc2ccccc21 | 31% | – | –
41 | CCN1C(=O)c2cccnc2Oc2cc(C)cc([N+](=O)[O-])c21 | 85% | 31 nM | –
42 | Cc1ccc2c(c1)Oc1ncccc1C(=O)N2 | 5% | – | –
43 | CN1C(=O)c2cccnc2Oc2cc(O)ccc21 | 14% | – | –
44 | CN1C(=O)c2cc(C#N)ccc2Oc2ccccc21 | 12% | – | –

Row | SMILES | inhibition [1] | IC50 [2] | IC50 (T-cell)
45 | Cc1cc2c(c([N+](=O)[O-])c1)N(C)C(=O)c1cccnc1O2 | 85% | 23 nM | –
46 | Cc1ccc2c(c1)Oc1ccccc1C(=O)N2C | 66% | 600 nM | –
47 | CN1C(=O)c2ccc(N)cc2Oc2ccccc21 | 19% | – | –
48 | CN1C(=O)c2cccnc2Oc2cccc(C#N)c21 | 29% | – | –
49 | CN1C(=O)c2cc(CN)ccc2Oc2ccccc21 | 0% | – | –
50 | CCN1C(=O)c2cccnc2Oc2cccc([N+](=O)[O-])c21 | 58% | 343 nM | –
51 | Cc1ccc2c(c1)Oc1ncc(N)cc1C(=O)N2C | 57% | 250 nM | –
52 | C=CCN1C(=O)c2ccccc2Oc2ccccc21 | 58% | 465 nM | –
53 | Cc1cccc2c1NC(=O)c1cc(N)ccc1O2 | 31% | – | –
54 | Cc1cc2c(c(S(C)(=O)=O)c1)N(C)C(=O)c1cccnc1O2 | 27% | – | –
55 | COC(=N)c1cc(C)cc2c1N(C)C(=O)c1cccnc1O2 | 0% | – | –
56 | CCCN1C(=O)c2ccccc2Oc2ccccc21 | 72% | 375 nM | –
57 | CCN1C(=O)c2cc(N)ccc2Oc2cc(C)cc(C)c21 | 95% | 43 nM | –
58 | CCCN1C(=O)c2ccccc2Oc2nc(Cl)ccc21 | 68% | 210 nM | –
59 | CN1C(=O)c2ccccc2Oc2cc(N)ccc21 | 20% | – | –
60 | Cc1cc2c(cc1C)N(C(C)C)C(=O)c1cc(N)cnc1O2 | 89% | 45 nM | –
61 | Cc1cc(C)c2c(c1)Oc1ccc(N)cc1C(=O)N2C | 95% | 20 nM | –
62 | COC(=O)c1cc(C)cc2c1N(C)C(=O)c1cccnc1O2 | 95% | 22 nM | –
63 | CCCN1C(=O)c2ccccc2[S+]([O-])c2ccccc21 (configuration not stated) | 20% | – | –
64 | CSCCN1C(=O)c2ccccc2Oc2nc(Cl)ccc21 | 79% | 72 nM | –
65 | Cc1cc2c(c(C(N)=O)c1)N(C)C(=O)c1cccnc1O2 | 31% | – | –
66 | Cc1cc(C)c2c(c1)Oc1ccccc1C(=O)N2 | 39% | – | –

Row | SMILES | inhibition [1] | IC50 [2] | IC50 (T-cell)
67 | CCN1Cc2ccccc2Oc2ccccc21 | 12% | – | –
68 | CCCN1C(=O)c2cc(N)ccc2Oc2ccc(C)cc21 | 53% | – | –
69 | CCN1C(=O)c2cc(N)ccc2Oc2cccc(C)c21 | 90% | 60 nM | –
70 | CON1C(=O)c2ccccc2Oc2ccccc21 | 36% | – | –
71 | Cc1ccc2c(c1)Oc1ncc([N+](=O)[O-])cc1C(=O)N2C | 0% | – | –
72 | CN1C(=O)c2ccccc2Oc2ccccc21 | 20% | – | –
73 | Cc1ccc2c(c1)Oc1ccc(N)cc1C(=O)N2C | 96% | 30 nM | –
74 | CN1C(=O)c2ccccc2Oc2ncccc21 | 2% | – | –
75 | CCN1C(=O)c2cccnc2Oc2cc(C)cc(N)c21 | 73% | 132 nM | –
76 | CN1C(=O)c2cccnc2Oc2cc(N)ccc21 | 0% | – | –
77 | CN1C(=O)c2ccccc2Oc2nc(Cl)ccc21 | 21% | – | –
78 | Cc1cc(C)c2c(n1)Oc1ccccc1C(=O)N2C | 25% | – | –
79 | CC(C)CN1C(=O)c2ccccc2Oc2ncccc21 | 29% | – | –
80 | CCN1C(=O)c2cc([N+](=O)[O-])ccc2Oc2ccccc21 | 23% | – | –
81 | CCCN1C(=O)c2ccccc2Sc2ccccc21 | 77% | 400 nM | –
82 | CCN1C(=O)c2cccnc2Oc2cc(C)cc(C#N)c21 | 96% | 19 nM | –
83 | O=C1c2ccccc2Oc2ccccc2N1O | 15% | – | –
84 | Cc1cc2c(c(C(=O)O)c1)N(C)C(=O)c1cccnc1O2 | 0% | – | –
85 | Cc1cc(C)c2c(c1)Oc1ncc(N)cc1C(=O)N2C | 92% | 46 nM | 115 nM

Reference: ChEMBL document CHEMBL1126047, “Novel non-nucleoside inhibitors of HIV-1 reverse transcriptase. 2. Tricyclic pyridobenzoxazepinones and dibenzoxazepinones” (J Med Chem, 1992)
